Measurements taken from ChEMBL document CHEMBL1687788, “Characterization of two newly identified genes, vgaD and vatH, [corrected] conferring resistance to streptogramin A in Enterococcus faecium” (2010).
In brackets after ≈: the same amount, converted by molar mass.

Key:
Type in all cases: functional
Enterococcus faecium [1] = assay: Antibacterial activity against quinupristin-dalfopristin resistant and ermB gene expressing Enterococcus faecium isolate CS098 containing streptogramin A resistance genes vatG and vgaD isolated from poultry stool samples
Enterococcus faecium [2] = assay: Antibacterial activity against quinupristin-dalfopristin resistant and vanA gene expressing Enterococcus faecium isolate GAV04 containing streptogramin A resistance genes vatG and vgaD isolated from chicken meat samples
Enterococcus faecium [3] = assay: Antibacterial activity against quinupristin-dalfopristin resistant and ermB and vanA gene expressing Enterococcus faecium isolate C19 containing streptogramin A resistance genes vatG and vgaD isolated from poultry stool samples
Enterococcus faecium [4] = assay: Antibacterial activity against quinupristin-dalfopristin resistant and vanA gene expressing Enterococcus faecium isolate GAV12 containing streptogramin A resistance genes vatG and vgaD isolated from chicken meat samples
Method in brief: (§1)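 Isolates were recovered from fecal samples (human, poultry, swine; 2000/2003) or retail meat (2003). Samples were enriched in Enterococcosel broth for 48 h at 37°C, then streaked on Enterococcosel agar containing Q-D at 2 μg/ml to select resistant E. faecium. vatG and vgaD were detected by PCR with gene-specific primers: 30 cycles, annealing at 55°C.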

Enterococcus faecium [5] = assay: Antibacterial activity against quinupristin-dalfopristin resistant and ermB gene expressing Enterococcus faecium isolate CS106 containing streptogramin A resistance genes vatG and vgaD isolated from poultry stool samples
Enterococcus faecium [6] = assay: Antibacterial activity against quinupristin-dalfopristin resistant Enterococcus faecium isolate ES022 containing streptogramin A resistance genes vatG and vgaD isolated from swine stool samples
Enterococcus faecium [7] = assay: Antibacterial activity against quinupristin-dalfopristin abd erythromycin sensitive aEnterococcus faecium U201 transconjugants receiving ermB genes and vatG gene from quinupristin-dalfopristin resistant Enterococcus faecium isolate
Method in brief: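 Transconjugants came from broth mating: donor and recipient overnight M17 cultures were mixed 1:1 into fresh M17 broth for 6 h at 37°C. Selection was on BHI agar with erythromycin (100 μg/ml) and ampicillin (100 μg/ml) for 24 h at 37°C. The erythromycin and Q-D MICs were compared with the donor's.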

Enterococcus faecium [8] = assay: Antibacterial activity against quinupristin-dalfopristin resistant and ermB gene expressing Enterococcus faecium isolate AS115 containing streptogramin A resistance genes vatG and vgaD isolated from poultry stool samples; method in brief: as §1
Enterococcus faecium [9] = assay: Antibacterial activity against quinupristin-dalfopristin resistant and ermB and vanA gene expressing Enterococcus faecium isolate A15 containing streptogramin A resistance genes vatG and vgaD isolated from poultry stool samples; method in brief: as §1
Enterococcus faecium [10] = assay: Antibacterial activity against quinupristin-dalfopristin resistant and ermB gene expressing Enterococcus faecium isolate KS46 containing streptogramin A resistance genes vatG and vgaD isolated from healthy human stool samples
Enterococcus faecium [11] = assay: Antibacterial activity against quinupristin-dalfopristin resistant and ermB gene expressing Enterococcus faecium isolate JS79 containing streptogramin A resistance genes vatG and vgaD isolated from healthy human stool samples
Enterococcus faecium [12] = assay: Antibacterial activity against quinupristin-dalfopristin resistant and ermB gene expressing Enterococcus faecium isolate CS103 containing streptogramin A resistance genes vatG and vgaD isolated from poultry stool samples
Enterococcus faecium [13] = assay: Antibacterial activity against quinupristin-dalfopristin resistant and ermB gene expressing Enterococcus faecium isolate CS121 containing streptogramin A resistance genes vatG and vgaD isolated from poultry stool samples

Structure (SMILES): CC[C@H]1OC(=O)[C@H](C)[C@@H](O[C@H]2C[C@@](C)(OC)[C@@H](O)[C@H](C)O2)[C@H](C)[C@@H](O[C@@H]2O[C@H](C)C[C@H](N(C)C)[C@H]2O)[C@](C)(O)C[C@@H](C)C(=O)[C@H](C)[C@@H](O)[C@]1(C)O [ERYTHROMYCIN]
- MIC (Enterococcus faecium [1]): 256 µg/mL (≈ 349 µM)
- MIC (Enterococcus faecium [2]): < 1 µg/mL
- MIC (Enterococcus faecium [3]): 256 µg/mL (≈ 349 µM)
- MIC (Enterococcus faecium [4]): < 1 µg/mL
- MIC (Enterococcus faecium [5]): 256 µg/mL (≈ 349 µM)
- MIC (Enterococcus faecium [6]): 0.1 µg/mL (≈ 0.136 µM)
- MIC (Enterococcus faecium [7]): 256 µg/mL (≈ 349 µM)
- MIC (Enterococcus faecium [8]): 256 µg/mL (≈ 349 µM)
- MIC (Enterococcus faecium [9]): 256 µg/mL (≈ 349 µM)
- MIC (Enterococcus faecium [10]): 256 µg/mL (≈ 349 µM)
- MIC (Enterococcus faecium [11]): 256 µg/mL (≈ 349 µM)
- MIC (Enterococcus faecium [12]): 256 µg/mL (≈ 349 µM)
- MIC (Enterococcus faecium [13]): 256 µg/mL (≈ 349 µM)

Structure (SMILES): CN[C@H](CC(C)C)C(=O)N[C@H]1C(=O)N[C@@H](CC(N)=O)C(=O)N[C@H]2C(=O)N[C@H]3C(=O)N[C@H](C(=O)N[C@H](C(=O)O)c4cc(O)cc(O)c4-c4cc3ccc4O)[C@H](O)c3ccc(c(Cl)c3)Oc3cc2cc(c3O[C@@H]2O[C@H](CO)[C@@H](O)[C@H](O)[C@H]2O[C@H]2C[C@](C)(N)[C@H](O)[C@H](C)O2)Oc2ccc(cc2Cl)[C@H]1O [VANCOMYCIN]
- MIC (Enterococcus faecium [1]): < 1 µg/mL
- MIC (Enterococcus faecium [2]): 256 µg/mL (≈ 177 µM)
- MIC (Enterococcus faecium [3]): 256 µg/mL (≈ 177 µM)
- MIC (Enterococcus faecium [4]): 256 µg/mL (≈ 177 µM)
- MIC (Enterococcus faecium [5]): < 1 µg/mL
- MIC (Enterococcus faecium [6]): < 1 µg/mL
- MIC (Enterococcus faecium [8]): < 1 µg/mL
- MIC (Enterococcus faecium [9]): 256 µg/mL (≈ 177 µM)
- MIC (Enterococcus faecium [10]): < 1 µg/mL
- MIC (Enterococcus faecium [11]): < 1 µg/mL
- MIC (Enterococcus faecium [12]): < 1 µg/mL
- MIC (Enterococcus faecium [13]): < 1 µg/mL
